Screening data (PubChem BioAssay)
In the library only some 2.1% were active in any assay of this set; here they are far more common.
Runt-CBFb FRET = Runt domain-CBFb interaction inhibition | 220,000 compounds, 0.46% hits | inhibition, % at 20 µM | Cerulean-Runt/Venus-CBFb FRET ratio 530/480, 1 h | Q01196+Q13951 | AID 1496;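 active = inhibition over about 50% at 20 µM in the single-dose screen, limit read from the data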;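 also: 0% = DMSO wells and 100% = excess unlabeled CBFb competitor control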
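Reagent – Venus-CBFb binding partner, 100 nM · Assay system – Cerulean-tagged RUNX1 Runt domain (FRET donor) fusion protein · Input – 100 nM per protein · Incubation – two 1 h room-temperature incubations shielded from light · Measured by – FRET fluorescence · Medium – Tris buffer pH 7.5 with salts and BSA · Benchmarks – unlabeled CBFb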
MEX-5 binding = C. elegans MEX-5 TCR-2 RNA binding activity; Q9XUB2; MEX-5/FITC-TCR2 RNA binding, fluorescence polarization; hits give low values; activity score (negative = inhibition of binding), % at 10 µM; 300,000 compounds, 0.38% hits; AID 1832;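 active = inhibition past about -25% in most replicates, and total fluorescence under double the plate's negative control median, limit read from the data; inconclusive = replicates evenly split on the limit, or fluorescence at least double controls; inactive = too little inhibition in most replicates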;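 also: 0% = DMSO and -100% = 5 µM competing unlabeled TCR2 RNA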
Runt-SMMHC FRET = blocks binding of human RUNX1 Runt domain to CBFb-SMMHC | Cerulean-Runt/Venus-CBFb-SMMHC FRET ratio 530/480, 1 h | inhibition, % at 20 µM | 220,000 compounds, 0.74% hits | AID 1434;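 active = mean inhibition across duplicate retests at 20 µM reaching about 50%, limit read from the data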;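 also: 0% = DMSO wells and 100% = wells with excess untagged CBFb-SMMHC; inhibitors lower the FRET ratio by blocking Runt binding to CBFb-SMMHC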
KLK7 zymogen act = activators of human kallikrein-7 zymogen; activation, % at 7 µM; purified proKLK7, EDANS-DABCYL substrate fluorescence; 100% is mature enzyme control, 0% vehicle; AID 652039; P49862; 370,000 compounds, 0.9% hits;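 active = activation above the mean of all tested compounds plus 3 SD, computed per campaign excluding outliers beyond control limits, cut at about 13% in these data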
Target sequence (P49862 whole entry, looked up): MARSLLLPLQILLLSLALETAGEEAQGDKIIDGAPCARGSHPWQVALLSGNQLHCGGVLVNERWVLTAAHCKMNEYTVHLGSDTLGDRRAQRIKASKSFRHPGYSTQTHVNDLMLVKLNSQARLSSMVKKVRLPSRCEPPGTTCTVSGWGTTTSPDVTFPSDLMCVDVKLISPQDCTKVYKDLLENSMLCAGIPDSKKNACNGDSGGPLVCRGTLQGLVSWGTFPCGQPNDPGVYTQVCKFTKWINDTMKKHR
RanGTP-Imp inh = inhibitors of RanGTP-importin-beta interaction, primary screen, biochemical, FRET, CFP-Ran, YFP-importin-beta, homogeneous. inhibition, % (concentration not given with the values). 300,000 compounds, 1.1% hits. cell-free CFP-Ran/YFP-importin-beta FRET ratio;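 active = more than half of the replicate wells show a fall in the fluorescence ratio signal beyond about 16%, limit read from the data, passing the limit was not always enough; inconclusive = exactly half of the replicate wells pass the set limit; inactive = fewer than half of replicates pass the limit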;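 also: 0% = DMSO wells and 100% = Ran loaded with GDP instead of GTP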
* marks the source's active call; other numbers are inactive results; ? = inconclusive; . = no result shown.

SMILES | Runt-CBFb FRET | MEX-5 binding | Runt-SMMHC FRET | KLK7 zymogen act | RanGTP-Imp inh
CC(=O)Nc1cccc(C2=CC(c3ccco3)n3ncnc3N2)c1 (configuration not stated) | -100 | -87* | 87 | . | -133
CN1CCc2c(sc3c2C(=O)NC(c2ccc4c(c2)OCO4)N3)C1 (configuration not stated) | 125* | -2 | 152* | 0 | 41*
COc1cc(C2Nc3ccccc3NC3=C2C(=O)CC(c2ccc(OC)c(OC)c2)C3)ccc1O (configuration not stated) | 11 | 0 | 56* | 1 | 5
OCCCNc1ncnc2sc3c(c12)CCN(Cc1ccccc1)C3 | . | -28* | . | 11 | 7
NC(=O)C1(N2CCCCC2)CCN(Cc2nc(-c3cccs3)no2)CC1 | 1 | -35* | -1 | 0 | -4
O=C(CSc1nnc(-c2cccnc2)o1)c1cc2ccccc2oc1=O | 2 | 0 | -12 | -1 | -2
C=CCNC(=O)/C(C#N)=C/c1c(N2CCN(c3ccccc3)CC2)nc2c(C)cccn2c1=O | . | -3 | . | 11 | 28*
CNC(=O)C[C@H]1C(=O)N(c2ccccc2)C[C@@H]1CSC | . | . | . | 0 | .
COC(=O)c1c(NC(C)=O)sc2c1CCN(Cc1ccccc1)C2 | . | 4 | . | -1 | 91*
N#CC(c1nc2ccccc2nc1OCCO)S(=O)(=O)c1ccccc1 (configuration not stated) | -2 | -38* | -4 | 0 | 23*
Cc1[nH]c2ccccc2c1CCCO | 9 | -4 | 84 | 2 | 18*
CC(C)c1ccc(CCNC(=O)CCNC(=O)c2ccc(Br)cc2)cc1 | . | 2 | . | 0 | 8
O=C(COC(=O)/C=C/c1ccc(Cl)cc1)NC1CC1 | . | . | . | 0 | .
O=C(O)CCCC(=O)N1CCN(c2nc(-c3ccccc3Cl)c3cc(Br)ccc3n2)CC1 | . | 0 | . | -1 | 35*
CCOC(=O)c1ccc(N2C(=O)c3n[nH]c(C)c3C2c2cccnc2)cc1 (configuration not stated) | 0 | 5 | 4 | 1 | 0
CC(C)C[C@@H](CN)NC(=O)c1nc[nH]c1C(=O)N[C@@H](C)C(=O)CNC[C@H](C)NC(=O)c1nc[nH]c1C(=O)N[C@@H](Cc1ccccc1)C(=O)O | . | . | . | 0 | .
O=C(O)COc1ccc2c3c(c(=O)oc2c1)CCC3 | 0 | -4 | -2 | -1 | 4
COc1ccc(C)cc1S(=O)(=O)Nc1ccccc1 | 0 | -2 | -1 | . | 7
CCOc1ccc2[nH]c3ncccc3c(=O)c2c1 | . | -13 | . | 7 | 34*
CN1C(=O)/C(=C\c2ccc(N(C)C)cc2)OC1=S | . | -89* | . | 0 | -98
Cc1sc(NC(=O)C2CCCCC2)c(C#N)c1-c1ccccc1 | 2 | 2 | -4 | 1 | 1
N#CC1=C(N)Oc2cc(N)ccc2C1c1ccsc1 (configuration not stated) | 23 | 2 | 23 | 0 | 33*
CC(OC(=O)/C(C#N)=C/c1ccc(N(C)C)cc1)C(=O)N(C)c1ccccc1 (configuration not stated) | . | 1 | . | 0 | 92*
C#CCNC(=O)C[C@H]1C[C@@]2(C(=O)OC)C(=C[C@H](COCc3ccccc3)O[C@@H]2C)N(CCCCCCCC)C1=O | . | . | . | 1 | .
N#CC(C(=O)OC1CCCCC1)c1nc2ccccc2nc1N1CCCCC1 (configuration not stated) | -14 | -13 | -44 | 0 | 17*
SMILES | Runt-CBFb FRET | MEX-5 binding | Runt-SMMHC FRET | KLK7 zymogen act | RanGTP-Imp inh
CCC(=O)Oc1ccc2c(C)cc(=O)oc2c1C(=O)CC | 6 | -1 | -1 | 7 | 1
O=[N+]([O-])c1ccc(N2CCN(CCOCCO)CC2)c([N+](=O)[O-])c1 | -1 | 1 | -4 | 0 | -2
O=C(c1cc(C2CCCCN2S(=O)(=O)c2cccs2)on1)N1CCOCC1 (configuration not stated) | . | . | . | 0 | .
CCN(CC)CCN1C(=O)C(=O)/C(=C(/O)c2cccc(OC)c2)C1c1ccccn1 (configuration not stated) | 1 | 0 | -5 | 0 | 43*
CCCCC(=O)N(C)c1c(CC)nc2c(OCCC)cccn12 | . | . | . | 0 | .
CCCCC1OC23CCCCC2C(C#N)(C(=N)O3)C1(C#N)C#N (configuration not stated) | 19 | 1 | 32 | 11 | 24*
O=[N+]([O-])c1cc(/C=N\Nc2nccs2)ccc1O | 28 | -100* | 11 | . | 4
COCCNC(=S)Nc1ccc2nc(N3CCCC3)cc(C)c2c1 | -3 | 1 | 19 | 12 | 0
COC(=O)c1cc(-c2ccc(-c3ccccc3)c(F)c2)c(=O)n2c1CCC2 | . | . | . | 0 | .
COCCNC(=O)c1cc2c(c(-c3cccc(C#Cc4ccc(OC)c(OC)c4)c3)n1)[C@H](CCO)N(S(=O)C(C)(C)C)C2 (some centres not stated) | . | . | . | 0 | .
COc1cc(NCCCC(C)N)c2ncccc2c1 (configuration not stated) | . | -26* | . | 0 | -3
CCOC(=O)C1CCN(c2cc3c(cc2NC(=O)c2ccc(OC)c(OC)c2)n(C)c(=O)n3C)CC1 | . | -2 | . | 4 | -16
COc1ccc(N=Cc2sc(O)c3ccccc23)cc1 | -66 | -1 | -334 | 1 | 0
CCc1ccc(/C=C2\Oc3cc(OS(C)(=O)=O)ccc3C2=O)cc1 | -8 | -1 | -6 | 0 | 3
O=C(O)c1ccc(N/N=C/c2ccc(-c3cc(Cl)ccc3Cl)o2)cc1 | 70* | -5 | 80* | 0 | 83*
C=CCN1[C@H](COCc2ccccc2)C=CS1(=O)=O | . | . | . | 0 | .
C[C@H](CO)N1C[C@H](C)[C@H](CN(C)C(=O)C2CC2)OCc2cnnn2CCCC1=O | . | . | . | 0 | .
CNC(=O)/C(C#N)=C/c1ccc(-c2ccc(Cl)cc2)o1 | . | -34* | . | 0 | -64
CC1=C(CC(=O)O)c2cc(F)ccc2C1=Cc1ccc(S(C)(=O)=O)cc1 | . | . | . | 1 | .
NC1=NC(=O)/C(=C/c2ccc(-c3ccc(S(N)(=O)=O)cc3)o2)S1 | . | -40* | . | 6 | -41
COc1cc(NC(=O)c2ccco2)c(OC)cc1NC(=O)CCC(=O)Nc1cc(C)cc(C)c1 | -2 | 0 | -5 | -20 | -2
CCOC(=O)C(C)Sc1nc2c(c(-c3cccs3)c1C#N)CCC2 (configuration not stated) | 2 | -4 | 33 | -1 | 109*
O=S1(=O)CC(N2CCN(c3ccccn3)CC2)CN1Cc1ccccc1 (configuration not stated) | . | . | . | 0 | .
O=C(Nc1ccc(Cl)c(Cl)c1)C1CCN(c2nnc(-n3cccc3)s2)CC1 | . | . | . | 1 | .
CN1CCc2c(sc3c2C(=O)NC(c2ccccn2)N3)C1 (configuration not stated) | 99* | -51* | 65* | -4 | 133*
CCC(=O)N1c2ccc(S(=O)(=O)NCc3ccccc3)cc2CC1C (configuration not stated) | . | 0 | . | 0 | 2
CC(=O)Nc1cc2c3ccccc3n(C)c2cc1[N+](=O)[O-] | . | . | . | 0 | .
Cc1cn([C@H]2C[C@H](O)[C@@H](CNS(=O)(=O)c3ccc(NS(=O)(=O)N(C)C)cc3)O2)c(=O)[nH]c1=O | . | . | . | 0 | .
